In the RNAGym collection of RNA variant scans (doi:10.1126/science.aae0568):
Fewer inactive variants are shown than the library holds.

B1: tRNA (parent)
chain: GUUCCGUUGGCGUAAUGGUAACGCGUCUCCCUCCUAAGGAGAAGACUGCGGGUUCGAGUCCCGUACGGAACG

Variants of: B1
Test: yeast fitness relative to wild type (ratio to wild type); higher = fitter; tRNA-Arg(CCU), competitive growth, 37 C, YPD
How it was run: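 Gene amplicons from the start population and from each of six end populations were read by 100-nucleotide paired-end sequencing. Those end populations came from pooled Saccharomyces cerevisiae strains carrying tRNA-Arg(CCU) gene variants at the native locus, competed in YPD at 37°C for 24 hours. Fitness relative to wild type was worked out from changes in genotype frequencies. Genotypes needed ≥ 100 starting reads, and estimates < 0.5 were set to 0.5.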

Row | Variant | yeast fitness
1 | A14G C24G C31U C55A | 0.552
2 | C5G C22A C31U G50U C60U | ≤ 0.5
3 | C22G U47C A70U | 0.722
4 | G10C A37U G52A | ≤ 0.5
5 | A15C A20G C33A A36C U47A | ≤ 0.5
6 | C31G U35C C66U | 0.558
7 | A21G G25C C61G G68U | ≤ 0.5
8 | C4G C24U A43U | 0.65
9 | U26A C33U U53C | 0.54
10 | U16C G52A G56C | ≤ 0.5
11 | C24A A45G C61G C62U | 0.543
12 | A21U U32G G48C G68C | ≤ 0.5
13 | C22G C27A A43C | 0.587
14 | C22G C27U U59A | 0.571
15 | G10C C11U G25C C30G G67C | 0.511
16 | A21C G68A | 0.799
17 | C4U G6A G25A U53A C66A | ≤ 0.5
18 | C27U C46A G50A | 0.73
19 | C4G G6A U13G A14G A69U | ≤ 0.5
20 | A15G G25C G48A | 0.637
21 | U8A A43C G44C | ≤ 0.5

Row | Variant | yeast fitness
22 | U2C A40C A42U C49G C66G | ≤ 0.5
23 | A15C C60U C66A | ≤ 0.5
24 | A14G C24G C31U C66G | ≤ 0.5
25 | C11U U13C C29U A37C U54A C62U G68A | ≤ 0.5
26 | U7G A15C U16A C33G A37C C49A C61U | 0.525
27 | G9C C27A U28G | ≤ 0.5
28 | U32C A70U | 0.935
29 | G10A C27G G48C C62A | ≤ 0.5
30 | C5G U26C G51C A57U | ≤ 0.5
31 | C5U U28C C46A C66G | 0.534
32 | A36C A42U A65U | 0.647
33 | G9A U26G A69G A70C | ≤ 0.5
34 | G18C G41C A43C C55U | ≤ 0.5
35 | C5G C30U A40G C55U | ≤ 0.5
36 | G9A C27G A37G U53A | ≤ 0.5
37 | G10C C27U A43G C46G A69C | ≤ 0.5
38 | C5A C55U A65G | 0.583
39 | G18A G44C A65U | 0.537
40 | A40C G56A | 0.883
41 | C11G C27U C46G | ≤ 0.5
42 | C11A A14C C34A A36G | ≤ 0.5

Row | Variant | yeast fitness
43 | U26A A57C C61G G67A A69U | ≤ 0.5
44 | C27A A57C C62U | 0.531
45 | C22U C24U G58C A65C | ≤ 0.5
46 | U19C G38A G41A | 0.577
47 | A14G A36U C46A G51A | ≤ 0.5
48 | A14C A45U A70G | 0.561
49 | G10C A69C | 0.785
50 | U2G C31U U64G A65U | ≤ 0.5
51 | G38A C49U G51C | ≤ 0.5
52 | U16C A37U | 0.683
53 | A20G A43G A65U | 0.596
54 | G9A C29A G50A A69C | ≤ 0.5
55 | C31U G68C | 0.68
56 | U8C C27U C31A C55A G56A A65G | ≤ 0.5
57 | U8C A14U C22G C30U U54C | ≤ 0.5
58 | C24U G50A A70C | 0.658
59 | A15G A70C | 1.04
60 | U3A G9C | 0.567
61 | U2C U13A G39C C60G | ≤ 0.5
62 | C4U C11A A37C A65C | ≤ 0.5
63 | G9C G17A C66U | ≤ 0.5

Row | Variant | yeast fitness
64 | G18C C31A A43G G58C A65G | ≤ 0.5
65 | U3C U7C G41A A42C G50C A70G | ≤ 0.5
66 | C22U C34U | 0.665
67 | C4A G52A | 0.884
68 | G12A G41A C60G A65G | 0.559
69 | C4U C11A G12A A42U C49U G51A | ≤ 0.5
70 | A21G C34U A65C | ≤ 0.5
71 | A14G A21C A36C A43U | ≤ 0.5
72 | A20G U26A A70U | 0.717
73 | U2C C29A C34G A43U G52A | 0.682
74 | C11U A37C C66U | 0.611
75 | C5U C30G A57C | 0.715
76 | C30A G51C C55A C66U | ≤ 0.5
77 | U3A G12A C29G G39A C66G | ≤ 0.5
78 | U13A A42U A70G | 0.745
79 | C30A U32G G67A A69C | ≤ 0.5
80 | G10A C11A C29A C66U | ≤ 0.5
81 | G6A G52A G63A | ≤ 0.5
82 | G58C U59C A70G | 0.706
83 | C5U A43U G50U | 0.657
84 | C5G C49A U64C | 0.621
